In ChEMBL document CHEMBL1800010, “Design, synthesis, and pharmacological activity of nonallergenic pyrazolone-type antipyretic analgesics” (J Med Chem, 2010):
Activity calls are given as the source filed them.

Columns and labels:
Rattus norvegicus [1] = assay: Drug excretion in rat urine assessed as norantipyrine formation at 100 mg/kg, po measured after 24 hrs by HPLC analysis; format: ADME, organism-based; parameters: dose 100 mg/kg, route oral; conditions: in vivo
How it was run: (§1)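 Single oral dose of 100 mg/kg to rats, with urine collected for 24 h. 1 mL urine was incubated with β-glucuronidase/sulphatase and Na2S2O5 in 0.1 M acetate, pH 4.5, at 37 °C for 24 h. Phenacetin internal standard added, then chloroform/methanol 9:1 extraction. Analyzed by C18 HPLC (acetate pH 6.6/acetonitrile 85:15, 254 nm) against authentic standards. Mean ± SEM, n=4.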

Rattus norvegicus [2] = assay: Antipyretic activity against IL-1beta-induced hyperthermia in rat assessed as change in rectal temperature at 50 mg/kg, po measured after 2 hrs
Rattus norvegicus [3] = assay: Antinociceptive activity in rat assessed as suppression of carrageenan-induced nociception in right hind paw at 100 mg/kg, po measured after 1 hr; format: functional, organism-based; parameters: dose 100 mg/kg
How it was run: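 Randall–Selitto paw pressure test in rats. Hyperalgesia induced by intraplantar injection of 0.1 mL carrageenin (10 mg/mL) into the right hindpaw, with oral dosing immediately afterward. Pressure rose at 16 g/s to squeak or struggle, cutoff 250 g. Baseline was the mean of the last four stable of 6-8 readings. Results given as % of baseline threshold, mean ± SEM, n=4.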

Liver microsomes [4] = assay: Metabolic stability in rat liver microsomes assessed as norantipyrine formation per mg of protein after 20 mins by HPLC analysis; format: ADME, Microsome
How it was run: (§2)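 Rat liver microsomes prepared by 9000g then 105000g centrifugation in 1.15% KCl, protein by Lowry. Incubation: 2 μmol substrate, 10 μmol NADPH, Na2S2O5 and microsomes (2-2.5 mg protein) in 2 mL 0.1 M K/Na phosphate, pH 7.4, 37 °C, 20 min. Stopped with TCA. Metabolites measured by C18 HPLC at 254 nm against authentic standards.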

Rattus norvegicus [5] = assay: Drug excretion in rat urine assessed as norantipyrine formation at 100 mg/kg, po measured after 24 hrs by HPLC analysis; conditions: in vivo, BLD = below limit of detection
Cavia porcellus = organism: Cavia porcellus; assay: Antigenicity in guinea pig assessed as erythema in abdomen id measured after 24 hrs by skin reaction assay; conditions: in vivo, other
Rattus norvegicus [6] = assay: Drug excretion in rat urine assessed as hydroxymethylpyrine formation at 100 mg/kg, po measured after 24 hrs by HPLC analysis; format: ADME, organism-based; parameters: dose 100 mg/kg, route oral; conditions: in vivo; how it was run: as §1
Rattus norvegicus [7] = organism: Rattus norvegicus; assay: Antipyretic activity against IL-1beta-induced hyperthermia in rat assessed as change in rectal temperature measured after 2 hrs; format: functional, organism-based
How it was run: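 Rats fitted with a guide cannula into the lateral ventricle. Fever induced by icv IL-1β (200 units/rat) in PBS pH 7.5. Compound given orally immediately after IL-1β at 10-100 mg/kg. Rectal temperature read by thermoelectric probe at 7 cm depth, after 3 days of adaptation, at 2 h intervals. ΔT_rec = T − T₀. Mean ± SEM, four rats.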

Rattus norvegicus [8] = assay: Antinociceptive activity in rat assessed as suppression of carrageenan-induced nociception in right hind paw at 2 mg/kg, po measured after 1 hr; format: functional, organism-based; parameters: dose 2 mg/kg
How it was run: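 Rat Randall-Selitto paw pressure test. Hyperalgesia induced by intraplantar injection of 0.1 mL carrageenin (10 mg/mL) into the right hindpaw. Drug given orally immediately after. Pressure applied at 16 g/s with a 250 g cutoff; threshold taken at squeaking/struggling. Baseline is the mean of the last four stable readings. Expressed as % of control threshold; mean ± SEM, n=4 rats.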

Rattus norvegicus [9] = assay: Antipyretic activity against IL-1beta-induced hyperthermia in rat assessed as change in rectal temperature at 100 mg/kg, po measured after 2 hrs
Liver microsomes [10] = assay: Metabolic stability in rat liver microsomes assessed as increase in […] products after 20 mins by HPLC analysis; format: ADME, Microsome; how it was run: as §2
Liver microsomes [11] = assay: Metabolic stability in rat liver microsomes assessed as hydroxyantipyrine formation per mg of protein after 20 mins by HPLC analysis; format: ADME, Microsome; how it was run: as §2
[12] = Drug excretion in rat urine at 100 mg/kg, po measured after 24 hrs by HPLC analysis; format: ADME, organism-based; parameters: dose 100 mg/kg, route oral; conditions: read-out: Activity; how it was run: as §1
Liver microsomes [13] = assay: Metabolic stability in rat liver microsomes assessed as hydroxymethylpyrine formation per mg of protein after 20 mins by HPLC analysis; format: ADME, Microsome; how it was run: as §2
Rattus norvegicus [14] = assay: Drug excretion in rat urine assessed as hydroxyantipyrine formation at 100 mg/kg, po measured after 24 hrs by HPLC analysis; format: ADME, organism-based; parameters: dose 100 mg/kg, route oral; conditions: in vivo; how it was run: as §1

| SMILES | Activity (Rattus norvegicus [1]; BLD = below limit of detection) | Activity (Rattus norvegicus [2]) | Activity (Rattus norvegicus [3]) | Activity (Liver microsomes [4]) | Activity (Rattus norvegicus [5]) | Activity (Cavia porcellus) | Activity (Rattus norvegicus [6]; BLD = below limit of detection) | Activity (Rattus norvegicus [7]) | Activity (Rattus norvegicus [8]) | Activity (Rattus norvegicus [9]) | Activity (Rattus norvegicus [1]) | Stability (Liver microsomes [10]) | Activity (Liver microsomes [11]) | Activity (Rattus norvegicus [6]) | dose excreted at 24 h [12] | Activity (Liver microsomes [13]) | Activity (Rattus norvegicus [14]) |
| --- | --- | --- | --- | --- | --- | --- | --- | --- | --- | --- | --- | --- | --- | --- | --- | --- | --- |
| Cc1cc(=O)n(-c2ccccc2)n1C(C)(C)C | BLD | Active | Active | < 0.1 nmol | BLD | Non-toxic | BLD | Dose-dependent effect |  |  |  |  |  |  |  |  |  |
| Cc1cc(=O)n(-c2ccccc2)n1CC(F)(F)F | BLD | Active | Active | < 0.1 nmol | BLD | Non-toxic | BLD | Dose-dependent effect |  |  |  |  |  |  |  |  |  |
| COc1ccc2c(c1)c(CC(=O)O)c(C)n2C(=O)c1ccc(Cl)cc1 |  |  |  |  |  |  |  |  | Active |  |  |  |  |  |  |  |  |
| Cc1cccc(Nc2ccccc2C(=O)O)c1C |  |  |  |  |  |  |  |  |  | Active |  |  |  |  |  |  |  |
| Cc1cc(=O)n(-c2ccccc2)n1C [ANTIPYRINE] |  |  | Active | 27 nmol |  | Toxic |  |  |  | Active | 2% | Unstable | 40 nmol | 2% | 2% | 40 nmol | 2% |
| Cc1cc(=O)n(-c2ccccc2)n1-c1ccccc1 | BLD | Active | Active | < 0.1 nmol | BLD | Non-toxic | BLD | Dose-dependent effect |  |  |  |  |  |  |  |  |  |
